These results are taken from ChEMBL document CHEMBL1154748, “4-Pyridylanilinothiazoles that selectively target von Hippel-Lindau deficient renal cell carcinoma cells by inducing autophagic cell death” (2010).

The GI50 is the concentration that inhibits growth by half. A lower GI50 goes with greater sensitivity of the cells.

A short description of assay [1]: Growth inhibition of VHL-null human RCC4 cells after 4 days by XTT assay. The assay is classed as functional. The settings on record: RCC4, 96 h. A digest of the protocol: (§1)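 XTT read-out: 5000 cells/well plated, vehicle or drug added next day, 4-day exposure. Then phenol red-free medium with 0.3 mg/mL XTT, 20% FCS and 2.65 μg/mL N-methyldibenzopyrazine methyl sulfate, 1-2 h at 37 °C, absorbance at 450 nm. GI50 by linear interpolation; single determinations in triplicate. Ratio is the intraexperiment RCC4-VHL GI50 / RCC4 GI50.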

Assay [2] is described as follows: Ratio of IC50 for human RCC4-VHL cells to IC50 for VHL-null human RCC4 cells. The assay is classed as functional. A digest of the protocol:
as §1

The test system of assay [3] is RCC4. The assay can be described thus: Induction of autophagy in VHL-null human RCC4 cells assessed as intracytoplasmic vacuoles at 5 uM after 24 h.

The source made the active and inactive calls. The calls are words filed in the database; no cut-off is given here.

`Cc1cccc(Nc2nc(-c3ccncc3C#CCO)cs2)c1`: in assay [1], halving of growth (GI50) required 0.24 µM. For the same compound, in assay [2], the RatioGI50 is 11.9. Also, the result in assay [3] was Active.
The compound `COCC#Cc1cnccc1-c1csc(Nc2cccc(C)c2)n1` registered a GI50 in assay [1] of 0.62 µM. Also, in assay [2], the RatioGI50 stood at 45. Moreover, the result in assay [3] was Active.
On the same counts, the results for `c1cc(-c2csc(Nc3ccc4c(c3)CCC4)n2)ccn1` are 2 µM, 10 and “Active”.
On the same counts, the results for `Cc1cccc(Nc2nc(-c3ccncc3Cl)cs2)c1` are 2.9 µM, above 13.8 and “Active”.
Compound `Clc1ccccc1Nc1nc(-c2ccncc2)cs1` gave a GI50 in assay [1] of 27.6 µM. Also, the RatioGI50 in assay [2] is above 1.4.
On the same counts, the results for `Cc1cccc(Nc2nc(-c3ccncc3)c(CN3CCOCC3)s2)c1` are 2.5 µM and 4.8.
As for `CN(C)CCc1ccc(Nc2nc(-c3ccncc3)cs2)cc1`, in assay [1], the GI50 was determined as 50 µM. Also, the RatioGI50 in assay [2] is given as 1.2.
On the same counts, the results for `Oc1cccc(Nc2nc(-c3ccncc3)cs2)c1` are 28.5 µM and above 3.
On the same counts, the results for `Cc1sc(Nc2ccc3c(c2)CCC3)nc1-c1ccncc1` are 12 µM and 1.5.
Compound `Oc1ccccc1Nc1nc(-c2ccncc2)cs1` came in with a GI50 in assay [1] of 12.8 µM. Moreover, the RatioGI50 in assay [2] was above 3.1.
On the same counts, the results for `c1ccc(Nc2nc(-c3ccccn3)cs2)cc1` are 35.1 µM and 0.9.
On the same counts, the results for `Cc1cccc(Nc2nc(-c3ccncc3C)cs2)c1` are 5.2 µM and above 7.7.
On the same counts, the results for `Fc1ccc(Nc2nc(-c3ccncc3)cs2)cc1` are 6 µM and above 7.
With `Clc1ccc(Nc2nc(-c3ccncc3)cs2)cc1Cl`, in assay [1], the GI50 is 13.5 µM. For the same compound, the RatioGI50 in assay [2] is on record as above 3.
`CCN(c1cccc(C)c1)c1nc(-c2ccncc2)cs1` returned a concentration for 50% growth inhibition (GI50) in assay [1] of 40 µM. In assay [2], the RatioGI50 is given as 0.6.
On the same counts, the results for `Oc1ccc(Nc2nc(-c3ccncc3)cs2)cc1` are 5.3 µM and 8.
For `Cc1cccc(Nc2nc(-c3ccncc3)cs2)c1`, halving of growth in assay [1] (GI50) required 2.1 µM. Moreover, the RatioGI50 in assay [2] is recorded as 19.
In assay [1], `Cc1cccc(Nc2nc(-c3ccncc3F)cs2)c1` gave a concentration for 50% growth inhibition (GI50) of 2 µM. For the same compound, in assay [2], the RatioGI50 was above 20.
